How the values were obtained:
[1] = molecular target: T1, Xanthine dehydrogenase/oxidase (Homo sapiens, UniProt P47989); experiment: Inhibition of xanthine oxidase
Procedure, shortened: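 Enzyme preincubated 15 min at room temperature: xanthine oxidase 0.066 U/mL in 50 mM potassium dihydrogen phosphate pH 7.4 with compound in DMSO (1% final). Started with 100 µM xanthine plus 1 mM EDTA. Mean ± SEM of 3 experiments, each in triplicate.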

[2] = system: MCF7; experiment: Growth inhibition of human MCF7 cells after 48 hrs; type: functional; details: MCF7, 48 h
Procedure, shortened: (§1)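 SRB protein-stain assay following the NCI screening protocol. Cells kept adherent in RPMI-1640 with 5% heat-inactivated FBS, 2 mM glutamine and 50 µg/mL gentamicin at 37 °C under 5% CO2. Seeded at 7.5 × 10^4 cells/mL (NCI-H460) or 1.5 × 10^5 cells/mL (MCF-7, SF-268). Exposed 48 h to five concentrations, top 150 µM, DMSO ≤0.25%. […] Mean ± SEM of 1–6 experiments in duplicate.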

[3] = system: NCI-H460; experiment: Growth inhibition of human NCI-H460 cells after 48 hrs; type: functional; details: NCI-H460, 48 h; procedure, shortened: as §1
[4] = system: SF-268; experiment: Growth inhibition of human SF268 cells after 48 hrs; type: functional; details: SF-268, 48 h; procedure, shortened: as §1
[5] = molecular target: T1, Xanthine dehydrogenase/oxidase; experiment: Activity of xanthine oxidase assessed as change in absorbance per min at 40 uM in presence of xanthine
Procedure, shortened: (§2)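 Kinetic runs: xanthine oxidase (0.066 U/mL) in 50 mM potassium dihydrogen phosphate pH 7.4 preincubated 15 min at room temperature with inhibitor in DMSO (1% final). Started with xanthine at 100, 75, 50 or 25 µM plus 1 mM EDTA. Uric acid formation read at 295 nm over 2 min as ΔA/min. Vmax and Km taken from Lineweaver–Burk plots.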

[6] = molecular target: T1, Xanthine dehydrogenase/oxidase; experiment: Activity of xanthine oxidase assessed as change in absorbance per min at 10 uM in presence of xanthine; procedure, shortened: as §2
[7] = molecular target: T1, Xanthine dehydrogenase/oxidase; experiment: Inhibition of xanthine oxidase at 100 uM
[8] = molecular target: T1, Xanthine dehydrogenase/oxidase; experiment: Activity of xanthine oxidase assessed as change in absorbance per min at 0.025 uM in presence of xanthine; procedure, shortened: as §2
[9] = molecular target: T1, Xanthine dehydrogenase/oxidase; experiment: Activity of xanthine oxidase assessed as change in absorbance per min at 0.1 uM in presence of xanthine; procedure, shortened: as §2

T1 sequence (P47989 whole entry): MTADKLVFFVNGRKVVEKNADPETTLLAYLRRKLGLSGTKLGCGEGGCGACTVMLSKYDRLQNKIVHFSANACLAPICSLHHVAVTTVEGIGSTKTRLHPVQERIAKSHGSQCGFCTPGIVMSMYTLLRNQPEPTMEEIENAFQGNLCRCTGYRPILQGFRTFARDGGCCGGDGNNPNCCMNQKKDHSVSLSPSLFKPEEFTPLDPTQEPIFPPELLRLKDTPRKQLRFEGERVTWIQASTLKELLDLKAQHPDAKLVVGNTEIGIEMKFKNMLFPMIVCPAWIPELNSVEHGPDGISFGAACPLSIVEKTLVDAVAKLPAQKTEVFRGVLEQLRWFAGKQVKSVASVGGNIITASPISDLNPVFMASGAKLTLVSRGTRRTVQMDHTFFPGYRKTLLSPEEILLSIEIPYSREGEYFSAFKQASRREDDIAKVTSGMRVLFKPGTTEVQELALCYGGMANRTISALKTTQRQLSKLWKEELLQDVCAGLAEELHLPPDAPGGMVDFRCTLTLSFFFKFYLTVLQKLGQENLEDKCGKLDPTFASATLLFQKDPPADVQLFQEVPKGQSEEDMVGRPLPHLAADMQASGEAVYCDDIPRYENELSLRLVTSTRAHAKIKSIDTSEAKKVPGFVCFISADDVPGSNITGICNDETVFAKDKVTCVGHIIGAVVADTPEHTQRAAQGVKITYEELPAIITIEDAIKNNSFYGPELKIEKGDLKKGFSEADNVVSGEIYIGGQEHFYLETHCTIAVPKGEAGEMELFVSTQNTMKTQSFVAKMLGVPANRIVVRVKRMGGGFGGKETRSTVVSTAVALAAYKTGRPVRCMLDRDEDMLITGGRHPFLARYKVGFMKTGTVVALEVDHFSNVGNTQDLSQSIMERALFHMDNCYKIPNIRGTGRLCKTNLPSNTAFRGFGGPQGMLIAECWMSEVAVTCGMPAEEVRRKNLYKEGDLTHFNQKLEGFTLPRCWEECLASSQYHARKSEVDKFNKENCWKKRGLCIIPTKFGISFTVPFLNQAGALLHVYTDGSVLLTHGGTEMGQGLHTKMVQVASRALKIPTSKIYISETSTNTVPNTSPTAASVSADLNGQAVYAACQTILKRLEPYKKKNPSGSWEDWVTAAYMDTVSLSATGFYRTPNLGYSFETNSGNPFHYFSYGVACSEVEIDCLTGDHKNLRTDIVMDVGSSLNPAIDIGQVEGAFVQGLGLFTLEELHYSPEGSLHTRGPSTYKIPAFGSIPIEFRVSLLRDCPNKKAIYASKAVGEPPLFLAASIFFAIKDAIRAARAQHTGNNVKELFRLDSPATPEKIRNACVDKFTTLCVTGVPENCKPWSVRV

SMILES | IC50 [1] [µM] | GI50 [2] [µM] | GI50 [3] [µM] | GI50 [4] [µM] | further results
N#Cc1ccc(-n2ncc(C#N)c2N)cc1 | > 100 | > 150 | > 150 | > 150 | –
N#Cc1cnn(-c2ccc([N+](=O)[O-])cc2)c1N | > 100 | 64 | 128 | 135 | –
CC(=O)OC[C@H]1O[C@@H](Nc2c(C#N)cnn2-c2ccc(C(=O)O)cc2)[C@H](OC(C)=O)[C@@H](OC(C)=O)[C@@H]1OC(C)=O | > 100 | – | – | – | –
COc1cccc2c1C(=O)c1c(O)c3c(c(O)c1C2=O)C[C@@](O)(C(=O)CO)C[C@@H]3O[C@H]1C[C@H](N)[C@H](O)[C@H](C)O1 [DOXORUBICIN] | – | 0.0428 | 0.094 | 0.093 | –
N#Cc1cnn(-c2ccc(Cl)cc2)c1N | > 100 | > 150 | > 150 | > 150 | –
Oc1ncnc2[nH]ncc12 [ALLOPURINOL] | – | – | – | – | inhibition at 100 µM [7]: 96.3%
Cc1ccc(-n2ncc(C#N)c2N)cc1 | > 100 | > 150 | > 150 | > 150 | –
N#Cc1cnn(-c2ccc(C(F)(F)F)cc2)c1N | > 100 | > 150 | > 150 | > 150 | –
COc1ccc(-n2ncc(C#N)c2N)cc1 | > 100 | > 150 | > 150 | > 150 | –

Continued by falling IC50 [1], values first:

IC50 [1] [µM] | GI50 [2] [µM] | GI50 [3] [µM] | SMILES | GI50 [4] [µM] | further results
81 | – | – | Nc1ncnc2c1cnn2-c1ccc(C(=O)O)cc1 | – | –
37.9 | > 150 | > 150 | COC(=O)CNC(=O)c1ccc(-n2ncc(C#N)c2N)cc1 | > 150 | deltaA [5]: 0.09; deltaA [6]: 0.23
36.1 | – | – | N#Cc1cnn(-c2ccc(C(=O)O)cc2)c1N | – | deltaA [5]: 0.08; deltaA [6]: 0.12
19.6 | > 150 | > 150 | COc1ccc(-n2ncc3c(N)ncnc32)cc1 | > 150 | –
18.4 | > 150 | > 150 | CC(=O)OC[C@H]1O[C@@H](Nc2ncnc3c2cnn3-c2ccc(C(=O)O)cc2)[C@H](OC(C)=O)[C@@H](OC(C)=O)[C@@H]1OC(C)=O | > 150 | –
17.4 | – | – | Cc1ccc(-n2ncc3c(N)ncnc32)cc1 | – | –
2.2 | – | – | Nc1ncnc2c1cnn2-c1ccc([N+](=O)[O-])cc1 | – | –
0.4 | – | – | N#Cc1ccc(-n2ncc3c(N)ncnc32)cc1 | – | –
0.18 | – | – | Nc1ncnc2c1cnn2-c1ccc(C(F)(F)F)cc1 | – | –
0.08 | > 150 | > 150 | COC(=O)CNC(=O)c1ccc(-n2ncc3c(N)ncnc32)cc1 | > 150 | deltaA [8]: 0.16; deltaA [9]: 0.13
